Only some compounds are listed: those with a hit (about 2.5% of all), similar ones and a draw of the others.
SENP8 block-1: blocks the human protease SENP8 | Q96LD8 | purified SENP8, Z-RLRGG-aminoluciferin cleavage, luminescence | inhibition, % at 10 µM | 330,000 compounds, 1.2% hits; in the data active = inhibition above about 50%
Target sequence (Q96LD8 whole entry, looked up): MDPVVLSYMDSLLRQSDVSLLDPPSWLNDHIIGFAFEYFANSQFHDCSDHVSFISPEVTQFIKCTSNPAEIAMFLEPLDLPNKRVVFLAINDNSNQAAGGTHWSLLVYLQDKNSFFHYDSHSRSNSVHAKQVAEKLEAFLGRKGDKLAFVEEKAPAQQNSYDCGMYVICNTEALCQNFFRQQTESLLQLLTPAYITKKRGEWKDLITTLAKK
SENP1 inh: SENP1 (human) catalytic domain inhibition; inhibition, % at 10 µM; recombinant SENP1 catalytic domain, CyPet-SUMO1-YPet FRET cleavage; 360,000 compounds, 0.21% hits; AID 624204;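 active = inhibition at least 30% at 10 µM, raw YFP signal under a set limit, fluorescence ratio 0.5 to 1.5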;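 also: 0% = enzyme with DMSO and 100% = no enzyme wells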
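Test system: hSENP1 catalytic domain, recombinant; Amount: 20 pM final SENP1 enzyme; Medium: Tris pH 8 buffer plus EDTA, NaCl, BME, BSA, NP40, catalase; Schedule: 50 min enzyme reaction, room temperature, light-protected; Technique: FRET fluorescence in CFP and YFP emission channels; Controls: no-enzyme wells low, DMSO-plus-enzyme wells high control.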
SENP7 inh: blocks the human protease SENP7 | 330,000 compounds, 1.5% hits | Q9BQF6 | recombinant SENP7, Z-RLRGG-aminoluciferin luminescence, 40 min | inhibition, % at 5 µM;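 active = inhibition above about 50% at the single test dose, limit read from the data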;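 also: plate controls were DMSO with enzyme for no effect and no enzyme buffer wells for full effect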
Target sequence (Q9BQF6 706-1050 limits assumed): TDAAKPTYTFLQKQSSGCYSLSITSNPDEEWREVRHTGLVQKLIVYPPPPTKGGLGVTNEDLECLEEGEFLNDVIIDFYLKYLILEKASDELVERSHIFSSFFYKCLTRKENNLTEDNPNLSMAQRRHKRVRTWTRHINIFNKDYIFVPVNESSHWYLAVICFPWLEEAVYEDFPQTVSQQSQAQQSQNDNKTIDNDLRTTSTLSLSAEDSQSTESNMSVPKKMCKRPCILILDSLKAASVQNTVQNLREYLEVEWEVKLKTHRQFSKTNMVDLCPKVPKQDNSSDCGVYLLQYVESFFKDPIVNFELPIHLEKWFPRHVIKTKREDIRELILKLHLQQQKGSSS
SENP6 inh: blocks the human protease SENP6; Q9GZR1; Recombinant SENP6 catalytic domain, aminoluciferin luminescence; inhibition, % at 10 µM; 330,000 compounds, 1.8% hits;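 active = inhibition above about 50% at the single tested dose, limit read from the data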;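 also: plate controls were DMSO wells with enzyme for no effect and DMSO wells lacking enzyme for full effect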
SENP8 block-2: inhibitors of human SENP8 protease | inhibition, % at 20 µM | 360,000 compounds, 0.64% hits | recombinant SENP8, Nedd8 substrate fluorescence | AID 602440 | Q96LD8; in the data active = inhibition mostly above about 40%, no sharp cut-off; inactive = mostly below about 27%
* = called active by the depositor; . = no result given.

SMILES	SENP8 block-1	SENP1 inh	SENP7 inh	SENP6 inh	SENP8 block-2
O=C(NNC(=O)C1CCC1)c1ccccc1F	-11	1	10	-2	18
COc1cccc(C(=O)N/N=C(\C)CC(=O)Nc2ccc(N(C)C)cc2)c1	4	1	2	12	20
O=C(O)Cc1nn(Cc2ccc(Cl)cc2)c(=O)c2ccccc12	10	0	7	-2	10
CC1=NN(c2ccccc2)C(=O)/C1=C/c1ccc[nH]1	-10	2	-7	-22	46*
N#CNc1nc(O)cc(=O)[nH]1	7	29*	-1	21	-53
Clc1ccc(-c2cnc3ccccc3n2)cc1	85*	1	92*	90*	-4
O=C1/C(=C/c2ccco2)SC(=S)N1CC1CCCO1 (centres undefined)	3	-3	10	-26	42*
COc1cccc(/C=N/Nc2nn3cnnc3c3ccccc23)c1O	2	55*	3	1	14
CSCCC(NS(=O)(=O)c1ccc(C)cc1C)C(=O)Nc1cccnc1 (centres undefined)	-3	1	6	-14	20
CC(C)n1cnc2cc(NCc3nc4ccccc4n3C)ccc21	25	-14	47	62*	-10
Cc1ccccc1NC1=C(C(=O)c2ccccc2)N(C)S(=O)(=O)c2ccccc21	1	22	5	-11	43*
COc1ccc(N=[N+]([O-])c2ccc(OC)cc2)cc1	.	4	.	.	41*
CC(=O)Nc1ccc(-c2cc3ccccc3o2)cc1	10	0	51*	49	-253
O=c1oc(-c2cccs2)nc2scc(-c3cccs3)c12	-17	-72	-26	-22	-121
CC(C)(C)c1cc(NS(=O)(=O)c2cccs2)no1	-2	0	-14	3	6
Brc1ccc(/C=N/Nc2ccccc2)cc1	-16	-1	5	17	5
CN(C(=O)CC(=O)Nc1ccc(Cl)c(Cl)c1)c1ccccc1	7	1	4	5	-1
Cc1ccc(C(=O)Nc2ccc(O)cc2C(=O)O)cc1C	25	1	24	46	18
O=C(Cc1ccccc1Cl)NC1(O)C(=O)c2ccccc2C1=O	12	2	4	38	67*
Cc1ccc(NC2CCCN(C(=O)CN3C(=O)c4ccccc4C3=O)C2)cc1C (centres undefined)	-1	0	1	1	11
CCc1ccc(NC(=O)NCc2cccnc2)cc1	-4	2	6	-10	7
O/N=C/c1ccc(OCc2ccccc2F)c(Cl)c1	80*	1	75*	92*	11
O=C1CCCC/C1=C\Nc1ccc(C(=O)O)c(O)c1	36	-2	22	62*	-7
CCN(CC)c1ncnc2c1ncn2[C@H]1CN(Cc2ccc3c(c2)OCO3)C[C@@H](CO)O1	.	1	.	.	3
COC(=O)c1cc2c(-c3ccccc3)cc3ccccn3c-2c1C(=O)OC	-12	-56	-9	-3	-113
SMILES	SENP8 block-1	SENP1 inh	SENP7 inh	SENP6 inh	SENP8 block-2
Cc1cccc(NC(=O)COc2ccc(Br)cc2)n1	-3	0	18	6	14
c1ccc(-c2csc(Nc3ncccn3)n2)cc1	13	2	75*	37	16
CC1(OC(=O)C2CCCC2)C(=O)C=C2C=C3CCCN3C=C2C1=O (centres undefined)	3	.	6	0	.
Cc1ccc(C(=O)Nc2ccc3nc(C)sc3c2)s1	0	1	0	0	20
Oc1cccc(C=NCc2ccccc2)c1O	14	5	17	0	54*
CCCCNC(=S)N/N=C/c1cccc(OCC)c1O	8	-78	2	11	-424
COc1ccc(C(=O)CCC(=O)N2CCN(c3cc(C)ccc3C)CC2)cc1	8	2	2	1	11
CN(C)S(=O)(=O)c1ccc(NC(=O)c2ccccn2)cc1	-13	3	22	-7	14
O=C(O)c1ccc(N/N=C/c2cc3ccccc3nc2Cl)cc1	10	-33	6	39	-103
Cc1nn(-c2ccccn2)c2c1C(=O)C(Br)CC2 (centres undefined)	.	-23	.	.	66*
O=C1C=C(O)c2[nH]c(=O)ccc2C1=O	.	0	.	.	64*
CC(C)NC(=O)/C(C#N)=C/c1ccc(N(C)C)o1	0	-45	-8	-7	40*
CCSc1nnc(NC(=O)c2ccccn2)s1	18	0	60*	60*	8
N#CC(C#N)=NNc1ccc(S(=O)(=O)N2CCCCC2)cc1	3	2	-1	17	47*
CCc1ccc2c(c1)C(=O)c1ccccc1C2=O	79*	2	83*	78*	20
CC(C)c1ccc(C2CC(=O)c3cnc(N4CCc5ccccc5C4)nc3C2)cc1 (centres undefined)	7	-1	12	7	-12
COc1cc(/C=C2\SC(=S)N(NS(=O)(=O)c3ccc(C)cc3)C2=O)ccc1O	0	91*	6	-10	16
CC1CCCN(c2ccc(/C=C(\C#N)c3nn(-c4ccccc4)c(N)c3C#N)cc2[N+](=O)[O-])C1 (centres undefined)	7	1	7	2	47*
Cc1ccc2nc(NC(=O)CCCc3nc4ccccc4s3)sc2c1	6	-8	9	17	3
Cc1ccc(NC(=S)Nc2cccc3ccccc23)cc1F	89*	-24	49	93*	-389
Cc1csc2c(N3CCN(C(=O)NC(C)(C)C)CC3)ncnc12	1	3	7	-43	19
COc1ccc(CNC(=O)CN2C(=O)c3ccc([N+](=O)[O-])cc3C2=O)cc1	5	2	1	-8	29
CN=C1S/C(=C\c2ccc(N3CCOCC3)cc2C)C(=O)N1C	-1	-34	6	6	-56
CC1=NN(c2ccccc2)C(=O)/C1=C\N(O)c1ccccc1	7	3	36	25	76*
O=C(O)c1ccccc1-c1ccccc1C(=O)Nc1ccc2c(c1)CCC2	1	0	-4	-6	11
Cc1cccc(CSc2ccc(-c3ccco3)nn2)c1	11	0	-4	52*	3
CC(=O)c1sc(N/N=C/c2cccc(O)c2)nc1C	4	-43	1	11	-402
O=C(O)c1ccc(N=Nc2c(O)[nH]c3ccc(Br)cc23)cc1	69*	10	62*	57*	38

High-throughput results as filed in PubChem.
